Data reported in ChEMBL document CHEMBL1129267, “Aryl 1-but-3-ynyl-4-phenyl-1,2,3,6-tetrahydropyridines as potential antipsychotic agents: synthesis and structure-activity relationships” (J Med Chem, 1996).

How the values were obtained:
Mus musculus [1] = test: (§1) Compound was tested for the inhibition of locomotor activity (LMA)by administering Intraperitoneally in mouse.; type: functional; conditions: ip
D(1A) dopamine receptor [2] = biological target: T1, D(1A) dopamine receptor (Rattus norvegicus, UniProt P18901); type: cell membranes, Brain, Membrane
T1 sequence (P18901 whole entry): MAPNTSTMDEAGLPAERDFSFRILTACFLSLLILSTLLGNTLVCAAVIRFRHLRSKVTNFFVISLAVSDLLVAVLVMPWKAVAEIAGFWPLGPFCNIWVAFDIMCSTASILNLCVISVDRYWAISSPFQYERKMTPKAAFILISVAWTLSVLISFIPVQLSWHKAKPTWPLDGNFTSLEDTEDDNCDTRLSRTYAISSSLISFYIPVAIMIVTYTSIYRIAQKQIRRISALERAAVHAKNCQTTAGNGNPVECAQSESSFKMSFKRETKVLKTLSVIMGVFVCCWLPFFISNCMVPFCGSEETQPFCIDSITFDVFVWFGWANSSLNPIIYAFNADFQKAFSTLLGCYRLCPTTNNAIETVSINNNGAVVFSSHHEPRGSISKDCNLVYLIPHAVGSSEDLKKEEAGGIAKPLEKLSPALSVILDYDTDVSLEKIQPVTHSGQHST

D(2) dopamine receptor [3] = biological target: T2, D(2) dopamine receptor (Rattus norvegicus, UniProt P61169); test: Binding affinity at Dopamine receptor D2 in rat striatal membrane by [3H]spiperone displacement.; type: cell membranes, Striatum
T2 sequence (P61169 whole entry): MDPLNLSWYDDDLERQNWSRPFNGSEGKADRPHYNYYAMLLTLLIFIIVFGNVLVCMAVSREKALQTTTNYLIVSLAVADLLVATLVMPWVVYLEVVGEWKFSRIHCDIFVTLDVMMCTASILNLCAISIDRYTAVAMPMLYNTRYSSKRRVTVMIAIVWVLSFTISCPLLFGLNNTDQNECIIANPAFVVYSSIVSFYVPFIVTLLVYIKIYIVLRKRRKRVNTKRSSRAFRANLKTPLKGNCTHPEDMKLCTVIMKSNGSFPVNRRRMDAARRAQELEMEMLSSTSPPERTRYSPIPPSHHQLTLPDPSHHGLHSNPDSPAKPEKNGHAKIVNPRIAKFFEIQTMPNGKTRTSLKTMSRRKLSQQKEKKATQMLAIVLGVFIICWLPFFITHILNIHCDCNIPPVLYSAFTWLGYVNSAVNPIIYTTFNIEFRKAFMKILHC
Summary of the method: (§2)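 Rat striatal membranes; [³H]spiperone 0.2 nM final; nonspecific binding defined with (+)-butaclamol 1.0 µM final. Four to six concentrations, each run in triplicate; Ki obtained by nonlinear regression analysis.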

Monkey = test: Compound was tested for inhibition of conditioned avoidance after administering perorally(po) in squirrel monkeys; type: functional; conditions: Cebidae, in Saimiri
D(2) dopamine receptor [4] = biological target: T2, D(2) dopamine receptor; test: Binding affinity against Dopamine receptor D2 in CHO-K1 cells using radioligand [3H]NPA binding assay; type: cell-based
D(2) dopamine receptor [5] = biological target: T3, D(2) dopamine receptor (Homo sapiens, UniProt P14416); test: […] Dopamine receptor D2 mitogenesis measured as [3H]thymidine incorporation in CHO p-5 cells expressing human D2 receptors
T3 sequence (P14416 whole entry): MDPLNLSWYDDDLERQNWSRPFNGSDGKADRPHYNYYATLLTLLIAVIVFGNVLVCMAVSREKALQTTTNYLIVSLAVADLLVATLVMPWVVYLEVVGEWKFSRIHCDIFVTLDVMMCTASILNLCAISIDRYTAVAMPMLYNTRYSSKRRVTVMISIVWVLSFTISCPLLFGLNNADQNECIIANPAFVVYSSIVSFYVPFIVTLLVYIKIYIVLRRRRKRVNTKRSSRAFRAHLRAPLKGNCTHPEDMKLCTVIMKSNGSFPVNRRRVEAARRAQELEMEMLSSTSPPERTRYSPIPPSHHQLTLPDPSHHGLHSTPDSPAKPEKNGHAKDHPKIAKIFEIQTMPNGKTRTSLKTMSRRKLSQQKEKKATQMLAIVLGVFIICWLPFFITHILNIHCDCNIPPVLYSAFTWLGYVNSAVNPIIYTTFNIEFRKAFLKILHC
Summary of the method: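 CHO p-5 cells transfected with human D2L are grown 2 days at 37 °C in medium with 10% calf serum, rinsed, and switched to serum-free medium plus compound in water. After 16-17 h, [³H]thymidine (1 µCi/well) is added for 4 h; cells are harvested onto filters and counted.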

Rattus norvegicus [6] = test: Percent decrease of the firing rate of rat substantia nigra DA neurons at a dose of 2.5 mg/kg ip; type: functional; conditions: route intraperitoneal
Rattus norvegicus [7] = test: In vivo inhibition of locomotor activity in the rat following p.o. administration.; type: functional; conditions: po
D(3) dopamine receptor = D(3) dopamine receptor (Homo sapiens, UniProt P35462); test: Binding affinity against human Dopamine receptor D3 in CHO-K1 cells using [3H]spiperone as radioligand; type: cell-based
Chain of D(3) dopamine receptor (P35462 whole entry): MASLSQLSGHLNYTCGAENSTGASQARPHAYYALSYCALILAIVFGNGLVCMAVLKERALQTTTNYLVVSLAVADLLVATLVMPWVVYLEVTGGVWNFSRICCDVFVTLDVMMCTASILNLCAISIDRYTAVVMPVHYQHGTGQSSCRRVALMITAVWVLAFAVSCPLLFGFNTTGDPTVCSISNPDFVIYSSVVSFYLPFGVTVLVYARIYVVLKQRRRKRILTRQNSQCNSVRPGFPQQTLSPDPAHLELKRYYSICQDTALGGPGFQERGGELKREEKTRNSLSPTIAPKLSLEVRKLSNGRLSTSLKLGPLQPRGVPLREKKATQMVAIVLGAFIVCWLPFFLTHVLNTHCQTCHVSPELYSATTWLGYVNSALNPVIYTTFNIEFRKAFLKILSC

[8] = biological target: T4, 5-hydroxytryptamine receptor 1A (Rattus norvegicus, UniProt P19327); test: Binding affinity against serotonin 5-hydroxytryptamine 1A receptor using radioligand [3H]8-OH-DPAT binding assay
T4 sequence (P19327 whole entry): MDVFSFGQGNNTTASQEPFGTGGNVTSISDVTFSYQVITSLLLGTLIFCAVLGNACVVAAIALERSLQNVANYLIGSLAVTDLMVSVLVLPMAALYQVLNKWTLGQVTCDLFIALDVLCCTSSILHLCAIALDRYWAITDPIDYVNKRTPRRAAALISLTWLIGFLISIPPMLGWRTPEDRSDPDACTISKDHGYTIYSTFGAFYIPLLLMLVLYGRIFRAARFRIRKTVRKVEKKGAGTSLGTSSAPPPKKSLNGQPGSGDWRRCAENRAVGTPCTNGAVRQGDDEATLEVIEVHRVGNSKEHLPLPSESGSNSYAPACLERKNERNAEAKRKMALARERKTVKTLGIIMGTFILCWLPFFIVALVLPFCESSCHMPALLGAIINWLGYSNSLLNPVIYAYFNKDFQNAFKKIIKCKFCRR
Summary of the method: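 Rat hippocampal membranes labelled with [³H]-8-OH-DPAT (0.4 nM final); nonspecific binding with 8-OH-DPAT (1 µM).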

D(4) dopamine receptor = biological target: T5, D(4) dopamine receptor (Homo sapiens, UniProt P21917); test: Binding affinity against human Dopamine receptor D4 in CHO-K1 cells using [3H]spiperone as radioligand; type: cell-based
T5 sequence (P21917 whole entry): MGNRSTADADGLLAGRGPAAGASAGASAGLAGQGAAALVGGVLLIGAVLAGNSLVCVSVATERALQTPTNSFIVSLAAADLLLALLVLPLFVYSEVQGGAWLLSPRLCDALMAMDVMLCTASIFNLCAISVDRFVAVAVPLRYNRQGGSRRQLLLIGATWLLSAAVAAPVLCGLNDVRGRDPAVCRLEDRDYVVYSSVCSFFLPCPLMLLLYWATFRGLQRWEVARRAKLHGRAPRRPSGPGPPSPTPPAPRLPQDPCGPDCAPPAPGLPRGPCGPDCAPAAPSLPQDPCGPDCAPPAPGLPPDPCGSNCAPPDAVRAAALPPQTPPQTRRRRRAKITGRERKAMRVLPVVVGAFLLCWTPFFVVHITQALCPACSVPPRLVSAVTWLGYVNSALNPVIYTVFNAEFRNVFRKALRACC
Summary of the method: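 Human D4.2 receptor expressed in CHO K1 cells; [³H]spiperone 0.2 nM final; nonspecific binding defined with haloperidol 1.0 µM final.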

D(2) dopamine receptor [9] = biological target: T3, D(2) dopamine receptor; test: Compound was evaluated […] for Dopamine receptor D2 mitogenesis. [3H]thymidine incorporation in CHO p-5 cells expressing human D2 receptors.; type: organism-based
Summary of the method: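 CHO p-5 cells transfected with human D2L receptor are grown 2 days at 37 °C in medium with 10% calf serum, then rinsed and put in serum-free medium. Compound (in water) is added for 16-17 h, then [³H]thymidine (1 µCi/well) for 4 h. Cells are harvested and counted. Maximal effect is given as % of quinpirole (100%).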

D(1A) dopamine receptor [10] = biological target: T1, D(1A) dopamine receptor; test: Binding affinity against dopamine receptor D1 using radioligand ([3H]-SCH 23390) binding assay
D(2) dopamine receptor [11] = biological target: T2, D(2) dopamine receptor; test: Compound was evaluated for their affinity against dopamine receptor D2 by displacing [3H]-spiperone in rat striatal membrane; type: cell membranes, Striatum; summary of the method: as §2
[12] = biological target: T6, Adrenergic receptor alpha-1 (Rattus norvegicus, UniProt P15823+P23944+P43140); test: Binding affinity against Alpha-1 adrenergic receptor using radioligand [3H]prazosin binding assay.; type: protein assay
T6 sequence (P15823 whole entry): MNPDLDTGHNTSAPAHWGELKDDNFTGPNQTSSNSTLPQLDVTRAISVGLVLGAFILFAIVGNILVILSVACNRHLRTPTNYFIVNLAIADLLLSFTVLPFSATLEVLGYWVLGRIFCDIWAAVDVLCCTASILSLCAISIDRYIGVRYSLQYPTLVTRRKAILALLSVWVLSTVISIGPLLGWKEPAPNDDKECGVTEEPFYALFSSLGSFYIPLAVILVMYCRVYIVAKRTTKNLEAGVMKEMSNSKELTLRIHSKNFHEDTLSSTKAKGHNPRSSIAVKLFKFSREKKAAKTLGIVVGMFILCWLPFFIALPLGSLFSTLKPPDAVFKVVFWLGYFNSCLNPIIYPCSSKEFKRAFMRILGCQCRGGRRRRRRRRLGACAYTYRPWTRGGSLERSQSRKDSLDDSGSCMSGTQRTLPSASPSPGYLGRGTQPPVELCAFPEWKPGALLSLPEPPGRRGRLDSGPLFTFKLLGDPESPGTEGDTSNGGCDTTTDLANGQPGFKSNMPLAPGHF
T6 sequence (P23944 whole entry): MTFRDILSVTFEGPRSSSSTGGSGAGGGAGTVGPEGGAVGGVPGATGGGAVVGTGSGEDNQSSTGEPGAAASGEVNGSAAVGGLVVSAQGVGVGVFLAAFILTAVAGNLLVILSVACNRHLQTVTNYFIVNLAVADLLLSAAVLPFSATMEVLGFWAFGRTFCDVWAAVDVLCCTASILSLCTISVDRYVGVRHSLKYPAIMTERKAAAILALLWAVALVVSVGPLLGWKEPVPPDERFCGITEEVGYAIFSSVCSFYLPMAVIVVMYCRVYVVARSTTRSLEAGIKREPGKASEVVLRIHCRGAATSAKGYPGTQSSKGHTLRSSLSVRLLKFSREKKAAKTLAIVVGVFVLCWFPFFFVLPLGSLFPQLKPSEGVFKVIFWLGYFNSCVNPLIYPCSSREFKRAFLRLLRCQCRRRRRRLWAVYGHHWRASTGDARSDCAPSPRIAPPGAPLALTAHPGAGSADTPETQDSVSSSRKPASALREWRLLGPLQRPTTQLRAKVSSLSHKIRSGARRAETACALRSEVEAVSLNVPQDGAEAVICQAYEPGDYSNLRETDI
T6 sequence (P43140 whole entry): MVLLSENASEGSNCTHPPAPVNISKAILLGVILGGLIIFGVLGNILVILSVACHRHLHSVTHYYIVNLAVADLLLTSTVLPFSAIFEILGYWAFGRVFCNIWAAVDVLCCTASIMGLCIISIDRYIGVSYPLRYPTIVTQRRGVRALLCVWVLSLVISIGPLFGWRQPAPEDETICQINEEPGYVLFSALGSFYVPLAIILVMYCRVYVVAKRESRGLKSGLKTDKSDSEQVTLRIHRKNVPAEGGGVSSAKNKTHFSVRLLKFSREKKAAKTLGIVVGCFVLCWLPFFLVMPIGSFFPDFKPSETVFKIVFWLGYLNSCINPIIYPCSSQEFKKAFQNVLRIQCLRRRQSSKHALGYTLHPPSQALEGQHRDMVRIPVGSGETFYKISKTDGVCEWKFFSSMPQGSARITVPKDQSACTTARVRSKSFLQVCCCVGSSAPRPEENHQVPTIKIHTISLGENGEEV
Summary of the method: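 Inhibition of [³H]prazosin (0.1 nM final) binding in rat cortex membranes; phentolamine (10 µM final) defines nonspecific binding.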

Rattus norvegicus [13] = test: Compound was tested for the inhibition of locomotor activity (LMA)by administering orally in rat; type: functional; conditions: po
Summary of the method: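 Rats dosed orally 1 h before a 30 min test in darkened cylindrical photobeam chambers. Percent inhibition of locomotor activity relative to vehicle-treated animals; ED50 derived from three to six doses, n = 6-18 animals/dose.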

Mus musculus [14] = test: as §1; type: functional; conditions: ip; remark: listed apart in the source
Summary of the method: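 Mice dosed ip, then tested immediately for 1 h in darkened cylindrical photobeam chambers. Percent inhibition of locomotor activity relative to vehicle-treated animals; ED50 derived from three to six doses, n = 6-18 animals/dose.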

For `Nc1ccc(C#CCCN2CC=C(c3ccccc3)CC2)cn1`, the ED50 (Mus musculus [1]) was 0.06 mg/kg, the Ki (D(1A) dopamine receptor [2]) was greater than 10000 nM and the Ki (D(2) dopamine receptor [3]) was 33 nM. The ED50 (Monkey) was 2.8 mg/kg, the Ki (D(2) dopamine receptor [4]) was 19 nM and the EC50 (D(2) dopamine receptor [5]) was 0.5 nM. It also gave a Decrease (Rattus norvegicus [6]) of 63%, an ED50 (Rattus norvegicus [7]) of 2.5 mg/kg and a Ki (D(3) dopamine receptor) of 7 nM. For the same compound, the Ki [8] was 632 nM and the Ki (D(4) dopamine receptor) was 278 nM.
With `C(#Cc1cncc2ccccc12)CCN1CC=C(c2ccccc2)CC1` the Ki (D(2) dopamine receptor [3]) was 73 nM and the ED50 (Rattus norvegicus [7]) was 3.8 mg/kg.
Compound `Nc1ccc(C#CCCN2CC=C(c3ccccc3)CC2)cc1` has a Max effect (D(2) dopamine receptor [9]) of 49%, a Ki (D(1A) dopamine receptor [10]) greater than 10000 nM and an ED50 (Monkey) of 3.8 mg/kg. It also gave a Ki (D(2) dopamine receptor [4]) of 0.67 nM, a Ki (D(2) dopamine receptor [11]) of 48 nM and a Decrease (Rattus norvegicus [6]) of 81%. It also gave a Ki [12] of 34.5 nM, a Ki [8] greater than 10000 nM and an ED50 (Rattus norvegicus [13]) of 2.7 mg/kg. The Ki (D(4) dopamine receptor) was 228 nM.
Compound `C(#Cc1ccccc1)CCN1CC=C(c2ccccc2)CC1` has an ED50 (Mus musculus [1]) of 9.5 mg/kg, a Ki (D(2) dopamine receptor [11]) of 284 nM and an ED50 (Rattus norvegicus [13]) of 20.5 mg/kg.
`C(#Cc1cccnc1)CCN1CC=C(c2cccs2)CC1` gave an ED50 (Mus musculus [14]) of 0.86 mg/kg, a Ki (D(2) dopamine receptor [3]) of 255 nM and an ED50 (Rattus norvegicus [7]) of 5 mg/kg.
`C(#Cc1cccnc1)CCN1CCN(c2ncccn2)CC1` gave an ED50 (Mus musculus [1]) greater than 30 mg/kg and a Ki (D(2) dopamine receptor [3]) greater than 10000 nM.
With `C(#Cc1ccc2[nH]ccc2c1)CCN1CC=C(c2ccccc2)CC1` the ED50 (Mus musculus [1]) was 1.2 mg/kg, the Ki (D(2) dopamine receptor [3]) was 193 nM and the ED50 (Rattus norvegicus [7]) was 5.2 mg/kg.
`C(#Cc1cnc2ccccc2c1)CCCN1CC=C(c2ccccc2)CC1` was tested, and the ED50 (Rattus norvegicus [7]) was 18.6 mg/kg.
`COc1ccc(C#CCCN2CC=C(c3ccccc3)CC2)cc1` was tested, and the ED50 (Mus musculus [1]) was 3.3 mg/kg, the Ki (D(2) dopamine receptor [3]) was 327 nM and the ED50 (Rattus norvegicus [7]) was greater than 30 mg/kg.
`C(#Cc1cnc2ccccc2c1)CN1CC=C(c2ccccc2)CC1` was tested, and the ED50 (Mus musculus [14]) was greater than 30 mg/kg and the Ki (D(2) dopamine receptor [3]) was greater than 10000 nM.
`C(#Cc1cccnc1)CCCN1CC=C(c2ccccc2)CC1` gave a Ki (D(2) dopamine receptor [3]) of 56 nM and an ED50 (Rattus norvegicus [7]) of 4.3 mg/kg.
`C(#Cc1ccc2occc2c1)CCN1CC=C(c2ccccc2)CC1` gave an ED50 (Mus musculus [1]) of 2.5 mg/kg, a Ki (D(2) dopamine receptor [3]) of 440 nM and an ED50 (Rattus norvegicus [7]) of 10.6 mg/kg.
